This excerpt belongs to a sample that is enriched for hits.
T cruzi intra = blocks T. cruzi growth inside host cells | AID 651903 | actives 4.9% (n = 22,000) | intracellular Trypanosoma cruzi in host cells, plate reader | activity score (inhibition), % at 5.01 µM; in the data active = activity score above about 55%;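 note: parasites and compound incubated about four days before reading; 0% = median of neutral control wells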
INS-1E rescue = INS-1E beta cell protection from cytokine death; INS-1E cytokine-induced death, ATP luminescence, 48 h; normalised: neutral wells 0, positive control 100; protection from cytokine-induced ATP loss, % at 10 µM; actives 0.1% (n = 20,000); AID 488910;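 active = mean replicate protection from cytokine-induced ATP loss at least 50% and at least 75% of replicates each reaching 50%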
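Assay system: INS-1E rat insulinoma cells. Amount: 8000 cells per well. Medium: phenol-red-free RPMI with 5% fetal bovine serum. Reagent: IL-1β, TNF-α and IFN-γ cytokine mix. Doses: one compound concentration, pin transfer. Schedule: 48 h co-treatment, 10 min post-lysis read. Detection: CellTiter-Glo luminescence measuring cellular ATP.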
A1 apoptosis 2 = blocks A1, raising caspase activity; MEF A1-2A-BIM cells, caspase-Glo luminescence, 3 h; percent of clofoctol response, DMSO zero; 24,000 tested, under 10 active; AID 2465; caspase activation, % (no concentration beside the values); in the data active = caspase activation above about 5.9%
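System: mouse embryonic fibroblasts co-expressing A1 and BIM (A1-2A-BIM), primed for A1 dependence; amount: 2500 cells/well; doses: 50 nL pinned compound; schedule: cells settled overnight, compound exposure 3 h at 37 °C, 5% CO2; detection: Caspase-Glo 3/7 luminescence, 1 h at room temperature; read-out: Caspase-3/7 activation, seen as rise in luminescence signal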
Starred values were filed as active, the others as inactive; . = no result given.

SMILES	T cruzi intra	INS-1E rescue	A1 apoptosis 2
COc1cc(Br)c(/C=N/NC(=O)c2ccccc2O)cc1OC	-13	-41	0
C[C@H]1CN([C@@H](C)CO)C(=O)c2cc(NS(=O)(=O)c3ccccc3)ccc2O[C@@H]1CN(C)C(=O)Nc1cccc2ccccc12	-10	0	.
C[C@H](CO)N1C[C@H](C)[C@H](CN(C)C(=O)Nc2ccc(F)cc2)Oc2ccc(NC(=O)Nc3ccc4c(c3)OCO4)cc2C1=O	-29	10	0
C[C@@H]1CN([C@@H](C)CO)C(=O)c2cc(NS(=O)(=O)c3cccs3)ccc2O[C@H]1CN(C)S(=O)(=O)c1ccc(F)cc1	62*	5	1
COc1ccc(S(=O)(=O)Nc2ccc3c(c2)CC(=O)N([C@H](C)CO)C[C@@H](C)[C@H](CN(C)Cc2ccc(C(=O)Nc4ccccc4N)cc2)O3)cc1	.	.	-1
C[C@@H]1CN([C@H](C)CO)C(=O)c2cccc(NC(=O)c3ccncc3)c2O[C@H]1CN(C)Cc1ccncc1	-16	4	1
C[C@@H]1CN([C@@H](C)CO)C(=O)c2cccc(NC(=O)c3ccncc3)c2O[C@@H]1CN(C)C(=O)Nc1ccc(F)cc1	-7	10	1
COc1ccc(S(=O)(=O)N(C)C[C@H]2Oc3ccc(NC(=O)CCC(F)(F)F)cc3C(=O)N([C@@H](C)CO)C[C@H]2C)cc1	5	.	-1
C[C@H]1CN([C@@H](C)CO)C(=O)c2cc(NC(=O)NC3CCCCC3)ccc2O[C@@H]1CN(C)CC1CCCCC1	-8	3	-1
C[C@@H]1CN([C@H](C)CO)C(=O)Cc2cc(NC(=O)Nc3ccc(C(F)(F)F)cc3)ccc2O[C@@H]1CN(C)Cc1ccc(-c2ccccc2)cc1	76*	-15	.
C[C@H](CO)N1C[C@H](C)[C@H](CN(C)Cc2cccnc2)OCc2cnnn2CCCC1=O	-2	.	.
C[C@@H]1CN([C@H](C)CO)C(=O)c2cc(NC(=O)Cn3cnnn3)ccc2O[C@H]1CN(C)S(=O)(=O)c1ccc(Cl)cc1	-22	.	.
C[C@@H]1CN([C@H](C)CO)C(=O)Cc2cc(NC(=O)Nc3ccc(F)cc3)ccc2O[C@@H]1CN(C)Cc1ccc(Oc2ccccc2)cc1	71*	-53	0
C[C@H]1CN([C@@H](C)CO)C(=O)Cc2cc(NS(=O)(=O)c3ccc(Cl)cc3)ccc2O[C@@H]1CN(C)Cc1ccccc1	69*	7	.
C[C@@H]1CN([C@@H](C)CO)C(=O)c2cccc(NC(=O)Nc3ccc(C(F)(F)F)cc3)c2O[C@@H]1CN(C)C(=O)Nc1ccc(C(F)(F)F)cc1	88*	-108	.
O=C1CS(=O)(=O)C(c2ccccc2)N1c1ccccc1 (centres undefined)	.	.	0
COc1ccc(CN(C)C[C@@H]2Oc3ccc(NC(=O)Nc4cccc5ccccc45)cc3CC(=O)N([C@@H](C)CO)C[C@@H]2C)cc1	28	0	2
Cc1ccc(S(=O)(=O)Nc2ccc3c(c2)CC(=O)N([C@@H](C)CO)C[C@H](C)[C@H](CN(C)Cc2ccc(Oc4ccccc4)cc2)O3)cc1	17	-36	.
C[C@H]1CN([C@@H](C)CO)C(=O)c2cc(NC(=O)Nc3ccc(C(F)(F)F)cc3)ccc2O[C@H]1CN(C)CC1CCCCC1	73*	-95	1
C[C@H](CO)N1C[C@H](C)[C@H](CN(C)C(=O)Nc2cccc3ccccc23)Oc2ncc(C#CC(C)(C)O)cc2C1=O	-9	.	.
Cc1ccc(S(=O)(=O)Nc2ccc3c(c2)CC(=O)N([C@@H](C)CO)C[C@H](C)[C@@H](CN(C)S(=O)(=O)c2ccccc2)O3)cc1	-1	5	.
C[C@H](CO)N1C[C@H](C)[C@H](CN(C)C(=O)Nc2ccccc2)Oc2ncc(C#Cc3cccc(F)c3)cc2C1=O	30	-13	0
C[C@@H]1CN([C@@H](C)CO)C(=O)c2cc(NS(=O)(=O)c3cccs3)ccc2O[C@@H]1CN(C)S(=O)(=O)c1cccs1	2	3	0
C[C@@H]1CN([C@H](C)CO)C(=O)c2cc(NC(=O)Nc3ccc(F)cc3)ccc2O[C@@H](C)CCCCO[C@@H]1CN(C)Cc1ccc(C(F)(F)F)cc1	.	.	-1
COc1ccc(CN(C)C[C@@H]2Oc3c(NC(=O)c4ccncc4)cccc3C(=O)N([C@@H](C)CO)C[C@H]2C)cc1	79*	2	-1
SMILES	T cruzi intra	INS-1E rescue	A1 apoptosis 2
C[C@H](CO)N1C[C@H](C)[C@@H](CN(C)Cc2ccc(-c3ccccc3)cc2)Oc2c(NC(=O)C3CC3)cccc2C1=O	69*	-53	.
Cc1ccc(S(=O)(=O)N(C)C[C@H]2Oc3ccc(NS(=O)(=O)c4ccccc4)cc3CC(=O)N([C@H](C)CO)C[C@H]2C)cc1	67*	1	-1
C[C@H]1CN([C@@H](C)CO)C(=O)Cc2cc(NC(=O)CCN3CCOCC3)ccc2O[C@@H]1CN(C)C(=O)Nc1ccccc1	-6	3	1
C[C@@H]1CN([C@@H](C)CO)C(=O)Cc2cc(NC(=O)Nc3cccc4ccccc34)ccc2O[C@H]1CN(C)CC1CC1	.	.	1
C[C@H]1CCCCO[C@H](CN(C)C(=O)Nc2ccccc2)[C@@H](C)CN([C@@H](C)CO)C(=O)c2cc(NC(=O)Nc3ccc(C(F)(F)F)cc3)ccc2O1	.	.	1
Cc1noc(C)c1NC(=O)Nc1cccc2c1O[C@@H](CN(C)CC1CC1)[C@H](C)CN([C@H](C)CO)C2=O	-1	-3	0
COc1ccc(CN(C)C[C@@H]2Oc3ccc(NS(=O)(=O)c4ccc(Cl)cc4)cc3CC(=O)N([C@H](C)CO)C[C@@H]2C)cc1	27	-1	0
Cc1noc(C)c1S(=O)(=O)Nc1ccc2c(c1)C(=O)N([C@H](C)CO)C[C@@H](C)[C@@H](CN(C)Cc1ccc(C(F)(F)F)cc1)O2	-1	-8	.
C[C@H](CO)N1C[C@H](C)[C@@H](CN(C)S(=O)(=O)c2cccs2)Oc2ccc(NS(=O)(=O)c3cn(C)cn3)cc2CC1=O	.	.	1
C[C@H]1CN([C@@H](C)CO)C(=O)c2cccc(NC(=O)c3nc4ccccc4s3)c2O[C@H]1CN(C)S(=O)(=O)c1ccccc1	77*	-39	.
C[C@H]1CN([C@@H](C)CO)C(=O)Cc2cc(N(C)C)ccc2O[C@@H]1CN(C)Cc1ccc(Cl)c(Cl)c1	72*	-8	.
CNC[C@H]1OCCCC[C@@H](C)Oc2ccc(NC(=O)Nc3ccc(C(F)(F)F)cc3)cc2C(=O)N([C@@H](C)CO)C[C@H]1C	.	.	1
C[C@@H]1CN([C@H](C)CO)C(=O)c2cccc(N(C)C)c2O[C@H]1CN(C)Cc1ccc(Oc2ccccc2)cc1	70*	-40	0
C[C@H](CO)N1C[C@H](C)[C@H](CN(C)Cc2ccccc2)Oc2ccc(NC(=O)Nc3ccc(C(F)(F)F)cc3)cc2C1=O	32*	.	.
